From ChEMBL document CHEMBL1148481, “Linker length modulates DNA cross-linking reactivity and cytotoxic potency of C8/C8' ether-linked C2-exo-unsaturated pyrrolo[2,1-c][1,4]benzodiazepine (PBD) dimers” (J Med Chem, 2004)

Columns and labels:
[1] = Compound was tested for percentage inhibition of restriction endonuclease BamH1 enzyme at a concentration of 25 uM;Inhibited
[2] = Compound was tested for inhibition of restriction endonuclease BamH1 enzyme at a concentration of 25 uM;Inhibited
Method in brief: (§1)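 BamHI protection assay: a 512-bp PvuII plasmid fragment with a single BamHI site (500 ng) was incubated with the PBD (methanol stock 10 mM) for 16 h at 37 °C. It was then digested with BamHI (10 units) for 1 h at 37 °C. Cut and uncut DNA were resolved on a 1% agarose TBE gel, stained with ethidium bromide, and the cut fraction was quantified versus dose.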

Nucleic Acid [3] = test: Thermal stabilization of duplex form of calf thymus DNA after incubation for 18 hours; type: functional; details: Bos taurus
Method in brief: (§2)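 UV melting of calf thymus DNA (100 μM phosphate, 50 μM bp) with ligand at 20 μM (ligand:DNA 1:5) in pH 7.00 buffer (10 mM sodium phosphate, 1 mM EDTA), ≤0.6% v/v MeOH with correction. Samples were preincubated at 37 °C for the stated time, heated at 1 °C/min over 45–98 °C and monitored at 260 nm. ΔTm is the midpoint shift versus free DNA, from at least three determinations.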

Nucleic Acid [4] = test: Thermal stabilization of duplex form of calf thymus DNA after incubation for 4 hours; type: functional; details: Bos taurus; method in brief: as §2
Nucleic Acid [5] = test: Thermal stabilization of duplex form of calf thymus DNA after incubation for 0 hours; type: functional; details: Bos taurus; method in brief: as §2
Nucleic Acid [6] = test: Compound dose required to induce 50 percent cross linking in naked plasmid pBR322 DNA following incubation with agent for 2 hours at 37 degree C; type: functional
Method in brief: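 Denatured at 90 °C for 2.5 min in 30% DMSO and run on 0.8% agarose, 40 V, 14–16 h. Autoradiography and laser densitometry of double- vs single-stranded bands gave dose–response curves; mean of ≥3 experiments.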

K562 [7] = test: Inhibitory concentration against human K562 leukemia cells following incubation for 1 hour; type: functional, cell-based; details: K562, 1 h
Method in brief: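 K562 cells in RPMI 1640 with 10% FCS and 2 mM glutamine were exposed to drug for 1 h at 37 °C in the dark, then washed. They were plated at 10⁴ cells/well (8 wells per sample) and grown 4 days. MTT was added for 5 h, formazan dissolved in DMSO, and OD read at 550 nm. IC50 is the dose reducing OD to 50% of control.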

K562 [8] = test: Dose required to induce 50 percent decrease in tail moment of the DNA of K562 cells following a 1 hour treatment; type: functional, Homo sapiens
Method in brief: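 Alkaline Comet assay in K562 cells after 1 h drug exposure, done on ice in subdued light. Cells were irradiated (10 Gy), embedded in agarose, lysed 1 h at pH 10.5, held in alkali 45 min and electrophoresed 25 min at pH 12.5. Slides were propidium iodide stained; 25 cells per duplicate slide. Value is the dose giving 50% decrease in tail moment relative to irradiated controls.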

[9] = Compound was tested for inhibition of restriction endonuclease BamH1 enzyme at a concentration of 17.5 uM;Inhibited; method in brief: as §1
HOP-62 = test: Compound was tested for 50% growth inhibition against human non-small cell lung cancer HOP-62 cell line; type: functional
SN12C = test: Compound was tested for 50% growth inhibition against human renal cancer […] cell line; type: functional
HCC 2998 = test: Compound was tested for 50% growth inhibition against human colon cancer HCC2998 cell line; type: functional
PC-3 = test: Compound was tested for 50% growth inhibition against human prostate cancer PC-3 cell line; type: functional
HL-60 = test: Compound was tested for 50% growth inhibition against human leukemia […] cell line; type: functional
SK-MEL-5 = test: Compound was tested for 50% growth inhibition against human melanoma SK-MEL-5 cell line; type: functional
LOX IMVI = test: Compound was tested for 50% growth inhibition against human melanoma LOXIMVI cell line; type: functional
HCT-116 = test: Compound was tested for 50% growth inhibition against human colon cancer HCT116 cell line; type: functional
SW-620 = test: Compound was tested for 50% growth inhibition against human colon cancer SW 620 cell line; type: functional
IGROV-1 = test: Compound was tested for 50% growth inhibition against human ovarian cancer IGROVI cell line; type: functional
Malme-3M = test: Compound was tested for 50% growth inhibition against human melanoma MALME-3M cell line; type: functional
786-0 = test: Compound was tested for 50% growth inhibition against human renal cancer 786-0 cell line; type: functional
[10] = Compound was tested for inhibition of restriction endonuclease BamH1 enzyme at a concentration of 10 uM;Inhibited; method in brief: as §1
KM12 = test: Compound was tested for 50% growth inhibition against human colon cancer KM12 cell line; type: functional
NCI-H460 = test: Compound was tested for 50% growth inhibition against human non-small cell lung cancer NCI-H460 cell line; type: functional
SF-268 = test: Compound was tested for 50% growth inhibition against human CNS cancer SF-268 cell line; type: functional
DU-145 = test: Compound was tested for 50% growth inhibition against human prostate cancer DU-145 cell line; type: functional
SK-MEL-28 = test: Compound was tested for 50% growth inhibition against human melanoma SK-MEL-28 cell line; type: functional
SF-539 = test: Compound was tested for 50% growth inhibition against human CNS cancer SF-539 cell line; type: functional
CAKI-1 = test: Compound was tested for 50% growth inhibition against human renal cancer CAKI-1 cell line; type: functional
A498 = test: Compound was tested for 50% growth inhibition against human renal cancer A498 cell line; type: functional
U-251 = test: Compound was tested for 50% growth inhibition against human CNS cancer U251 cell line; type: functional
EKVX = test: Compound was tested for 50% growth inhibition against human non-small cell lung cancer EKVX cell line; type: functional
SF-295 = test: Compound was tested for 50% growth inhibition against human CNS cancer SF-295 cell line; type: functional
Hs-578T = test: Compound was tested for 50% growth inhibition against human breast cancer HS 578T cell line; type: functional
SK-OV-3 = test: Compound was tested for 50% growth inhibition against human ovarian cancer SK-OV-3 cell line; type: functional
NCI-H226 = test: Compound was tested for 50% growth inhibition against human non-small cell lung cancer NCI-H226 cell line; type: functional
UO-31 = test: Compound was tested for 50% growth inhibition against human renal cancer UO-31 cell line; type: functional
T47D = test: Compound was tested for 50% growth inhibition against human breast cancer T-47D cell line; type: functional
NCI-H322M = test: Compound was tested for 50% growth inhibition against human non-small cell lung cancer NCI-H322M cell line; type: functional
HT-29 = test: Compound was tested for 50% growth inhibition against human colon cancer HT-29 cell line; type: functional
SR = test: Compound was tested for 50% growth inhibition against human leukemia SR cell line; type: functional
MCF7 = test: Compound was tested for 50% growth inhibition against human breast cancer MCF-7 cell line; type: functional
M14 = test: Compound was tested for 50% growth inhibition against human melanoma M14 cell line; type: functional
HCT-15 = test: Compound was tested for 50% growth inhibition against human colon cancer HCT-15 cell line; type: functional
MDA-MB-231 = test: Compound was tested for 50% growth inhibition against human breast cancer MDA-MB-231/ATCC cell line; type: functional
OVCAR-3 = test: Compound was tested for 50% growth inhibition against human ovarian cancer OVCAR-3 cell line; type: functional
NCI-H23 = test: Compound was tested for 50% growth inhibition against human non-small cell lung cancer NCI-H23 cell line; type: functional
BT-549 = test: Compound was tested for 50% growth inhibition against human breast cancer BT-549 cell line; type: functional
CCRF-CEM = test: Compound was tested for 50% growth inhibition against human leukemia CCRF-CEM cell line; type: functional
NCI/ADR-RES = test: Compound was tested for 50% growth inhibition against human breast cancer NCI/ADR-RES cell line; type: functional
HOP-92 = test: Compound was tested for 50% growth inhibition against human non-small cell lung cancer […] cell line; type: functional
SNB-19 = test: Compound was tested for 50% growth inhibition against human CNS cancer SNB-19 cell line; type: functional
A549 = test: Compound was tested for 50% growth inhibition against human non-small cell lung cancer A549/ATCC cell line; type: functional
COLO 205 = test: Compound was tested for 50% growth inhibition against human colon cancer COLO 205 cell line; type: functional
TK-10 = test: Compound was tested for 50% growth inhibition against human renal cancer TK-10 cell line; type: functional
MDA-N = test: Compound was tested for 50% growth inhibition against human breast cancer MDA-N cell line; type: functional
OVCAR-8 = test: Compound was tested for 50% growth inhibition against human ovarian cancer OVCAR-8 cell line; type: functional
RPMI-8226 = test: Compound was tested for 50% growth inhibition against human leukemia RPMI-8226 cell line; type: functional
MOLT-4 = test: Compound was tested for 50% growth inhibition against human leukemia MOLT-4 cell line; type: functional
OVCAR-5 = test: Compound was tested for 50% growth inhibition against human ovarian cancer OVCAR-5 cell line; type: functional
ACHN = test: Compound was tested for 50% growth inhibition against human renal cancer ACHN cell line; type: functional
UACC-257 = test: Compound was tested for 50% growth inhibition against human melanoma UACC-257 cell line; type: functional

## Cc1ccc2c(c1O)NC(O)C1CC(/C=C/C(N)=O)=CN1C2=O (stereo unspecified)
[1]
  inhibition: 12%

## COc1cc2c(cc1OCCCOc1cc3c(cc1OC)C(=O)N1CCC[C@H]1C=N3)N=C[C@@H]1CCCN1C2=O [DSB-120]
[2]
  Activity: Inhibited
Nucleic Acid [3]
  ΔTm: 15.1 °C
Nucleic Acid [4]
  ΔTm: 13.1 °C
Nucleic Acid [5]
  ΔTm: 10.2 °C
Nucleic Acid [6]
  C50: 0.055 µM
K562 [7]
  IC50: 200 nM

## C=C1C[C@H]2C=Nc3cc(OCCCOc4cc5c(cc4OC)C(=O)N4CC(=C)C[C@H]4C=N5)c(OC)cc3C(=O)N2C1 [SJG-136]
Nucleic Acid [3]
  ΔTm: 33.6 °C
Nucleic Acid [4]
  ΔTm: 31.9 °C
Nucleic Acid [5]
  ΔTm: 25.7 °C
Nucleic Acid [6]
  C50: 0.045 µM
K562 [7]
  IC50: 43 nM
K562 [8]
  C50: 0.03 µM
[9]
  Activity: Inhibited

## C/C=C1\C[C@H]2C=Nc3cc(O)c(OC)cc3C(=O)N2C1
Nucleic Acid [3]
  ΔTm: 2.6 °C
Nucleic Acid [4]
  ΔTm: 2.4 °C
Nucleic Acid [5]
  ΔTm: 1 °C

## COc1cc2c(cc1OCCCCCOc1cc3c(cc1OC)C(=O)N1CCC[C@H]1C=N3)N=C[C@@H]1CCCN1C2=O
Nucleic Acid [3]
  ΔTm: 9.4 °C
Nucleic Acid [4]
  ΔTm: 5.9 °C
Nucleic Acid [5]
  ΔTm: 3.3 °C
Nucleic Acid [6]
  C50: 0.07 µM
K562 [7]
  IC50: 500 nM

## C=C1C[C@H]2C=Nc3cc(OCCCCCOc4cc5c(cc4OC)C(=O)N4CC(=C)C[C@H]4C=N5)c(OC)cc3C(=O)N2C1
HOP-62
  GI50: 0.117 nM
SN12C
  GI50: 0.0269 nM
HCC 2998
  GI50: 0.186 nM
PC-3
  GI50: 0.617 nM
HL-60
  GI50: 0.0148 nM
Nucleic Acid [3]
  ΔTm: 25.8 °C
Nucleic Acid [4]
  ΔTm: 25.5 °C
SK-MEL-5
  GI50: 0.245 nM
LOX IMVI
  GI50: 0.0549 nM
HCT-116
  GI50: 0.174 nM
SW-620
  GI50: 0.288 nM
IGROV-1
  GI50: 0.0049 nM
Malme-3M
  GI50: 0.162 nM
786-0
  GI50: 0.0977 nM
[10]
  Activity: Inhibited
Nucleic Acid [5]
  ΔTm: 24.9 °C
Nucleic Acid [6]
  C50: 0.004 µM
KM12
  GI50: 0.245 nM
NCI-H460
  GI50: 0.0955 nM
SF-268
  GI50: 0.0501 nM
DU-145
  GI50: 0.049 nM
SK-MEL-28
  GI50: 0.219 nM
SF-539
  GI50: 0.0363 nM
CAKI-1
  GI50: 0.178 nM
A498
  GI50: 0.224 nM
U-251
  GI50: 0.0427 nM
EKVX
  GI50: 1.58 nM
SF-295
  GI50: 0.038 nM
Hs-578T
  GI50: 0.302 nM
SK-OV-3
  GI50: 0.162 nM
NCI-H226
  GI50: 0.162 nM
UO-31
  GI50: 0.251 nM
K562 [7]
  IC50: < 1 nM
T47D
  GI50: 0.0199 nM
NCI-H322M
  GI50: 0.468 nM
HT-29
  GI50: 0.224 nM
SR
  GI50: < 0.001 nM
MCF7
  GI50: 0.0933 nM
M14
  GI50: 0.141 nM
HCT-15
  GI50: 1.74 nM
MDA-MB-231
  GI50: 0.371 nM
OVCAR-3
  GI50: 0.2 nM
NCI-H23
  GI50: 0.0832 nM
BT-549
  GI50: 0.162 nM
CCRF-CEM
  GI50: 0.00646 nM
NCI/ADR-RES
  GI50: 7.94 nM
HOP-92
  GI50: 0.112 nM
SNB-19
  GI50: 0.105 nM
A549
  GI50: 0.123 nM
COLO 205
  GI50: 0.166 nM
K562 [8]
  C50: 0.009 µM
TK-10
  GI50: 0.295 nM
MDA-N
  GI50: 0.209 nM
OVCAR-8
  GI50: 0.195 nM
RPMI-8226
  GI50: 0.186 nM
MOLT-4
  GI50: 0.012 nM
OVCAR-5
  GI50: 0.309 nM
ACHN
  GI50: 0.0251 nM
UACC-257
  GI50: 0.525 nM
